The results in this text go back to ChEMBL document CHEMBL1155459, “On-bead screening of a combinatorial fumaric acid derived peptide library yields antiplasmodial cysteine protease inhibitors with unusual peptide sequences” (J Med Chem, 2009).

Peptide text beside a SMILES is read from it.

In general, inhibition refers to the share of the control response that was lost under treatment.

The target in experiment [1] is Rhodesain (Trypanosoma brucei rhodesiense) (UniProt Q95PM0). Nature of the experiment: Inhibition of Trypanosoma brucei rhodesiense rhodesain after 12 hrs by fluorescence spectroscopy-based on-bead assay. The arrangement: concentration or dose not given beside the values. The conditions noted are these: concentration not given here. In outline: (§1)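 Library members on resin (PEGA, theoretical loading 0.40 mmol/g; added as DMSO suspension, 0.64 mM final inhibitor) preincubated with enzyme 12 h, then Cbz-Phe-Arg-AMC 40 μM added; AMC release followed by fluorescence (ex 380/em 460 nm). Kinetics compared with inhibitor-free amino-PEGA resin.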

A short description of experiment [2]: Inhibition of Plasmodium falciparum falcipain-2 after 12 hrs by fluorescence spectroscopy-based on-bead assay. On the set-up: concentration or dose not given beside the values. Conditions: concentration not given here. In outline: as §1

Sequence of Rhodesain (Trypanosoma brucei rhodesiense) (Q95PM0 1-450): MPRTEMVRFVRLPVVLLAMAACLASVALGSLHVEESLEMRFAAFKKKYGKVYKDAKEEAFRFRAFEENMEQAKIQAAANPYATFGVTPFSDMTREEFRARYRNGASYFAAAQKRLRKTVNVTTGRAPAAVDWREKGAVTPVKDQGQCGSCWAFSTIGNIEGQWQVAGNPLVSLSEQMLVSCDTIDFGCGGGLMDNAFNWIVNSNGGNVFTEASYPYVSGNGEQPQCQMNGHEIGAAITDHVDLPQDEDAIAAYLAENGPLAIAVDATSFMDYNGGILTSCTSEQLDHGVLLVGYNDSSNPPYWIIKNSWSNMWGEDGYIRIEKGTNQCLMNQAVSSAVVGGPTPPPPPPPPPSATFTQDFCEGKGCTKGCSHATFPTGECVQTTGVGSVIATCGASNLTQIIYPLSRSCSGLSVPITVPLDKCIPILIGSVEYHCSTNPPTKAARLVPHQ

`CC(=O)NC[C@H](NC(=O)/C=C/C(=O)NCC(=O)NCC(=O)N[C@@H](Cc1ccccc1)C(=O)O)C(=O)N[C@@H](Cc1ccccc1)C(=O)N[C@@H](CC(C)C)C(=O)N[C@H](C(N)=O)C(C)C` (HELM PEPTIDE1{[O=C(/C=C/C(=O)[*:2])NCC(=O)NCC(=O)N[C@@H](Cc1ccccc1)C(=O)O].[O=C([C@H](CN[*:3])N[*:1])[*:2]].F.L.V.[am]}|PEPTIDE2{[ac]}$PEPTIDE1,PEPTIDE2,2:R3-1:R2$$$V2.0): the inhibition was 51% in experiment [1] and 59% in experiment [2].

For the molecule `CC(=O)NC[C@H](NC(=O)/C=C/C(=O)NCC(=O)NCC(=O)N[C@@H](Cc1ccccc1)C(=O)O)C(=O)N[C@@H](Cc1ccccc1)C(=O)N[C@H](C(=O)N[C@H](C(N)=O)C(C)C)C(C)C` (HELM PEPTIDE1{[O=C(/C=C/C(=O)[*:2])NCC(=O)NCC(=O)N[C@@H](Cc1ccccc1)C(=O)O].[O=C([C@H](CN[*:3])N[*:1])[*:2]].F.V.V.[am]}|PEPTIDE2{[ac]}$PEPTIDE1,PEPTIDE2,2:R3-1:R2$$$V2.0), the figures for the inhibition in experiment [1] and in experiment [2] were 61% and 46%, respectively.

On to `CC[C@H](C)[C@H](NC(=O)[C@H](CNC(C)=O)NC(=O)/C=C/C(=O)NCC(=O)NCC(=O)N[C@@H](Cc1ccccc1)C(=O)O)C(=O)N[C@@H](C)C(=O)N[C@H](C(N)=O)C(C)C` (HELM PEPTIDE1{[O=C(/C=C/C(=O)[*:2])NCC(=O)NCC(=O)N[C@@H](Cc1ccccc1)C(=O)O].[O=C([C@H](CN[*:3])N[*:1])[*:2]].I.A.V.[am]}|PEPTIDE2{[ac]}$PEPTIDE1,PEPTIDE2,2:R3-1:R2$$$V2.0), for which the inhibition in experiment [1] and in experiment [2] was 29% throughout.

Take `CC[C@H](C)[C@H](NC(=O)[C@H](CNC(C)=O)NC(=O)/C=C/C(=O)NCC(=O)NCC(=O)N[C@@H](Cc1ccccc1)C(=O)O)C(=O)N[C@@H](CC(C)C)C(=O)N[C@H](C(N)=O)C(C)C` (HELM PEPTIDE1{[O=C(/C=C/C(=O)[*:2])NCC(=O)NCC(=O)N[C@@H](Cc1ccccc1)C(=O)O].[O=C([C@H](CN[*:3])N[*:1])[*:2]].I.L.V.[am]}|PEPTIDE2{[ac]}$PEPTIDE1,PEPTIDE2,2:R3-1:R2$$$V2.0): the values for the inhibition in experiment [1] and in experiment [2] were 60% and 33%, respectively.

In the case of `CC[C@H](C)[C@H](NC(=O)[C@H](CNC(C)=O)NC(=O)/C=C/C(=O)NCC(=O)NCC(=O)N[C@@H](Cc1ccccc1)C(=O)O)C(=O)N[C@H](C(=O)N[C@H](C(N)=O)C(C)C)C(C)C` (HELM PEPTIDE1{[O=C(/C=C/C(=O)[*:2])NCC(=O)NCC(=O)N[C@@H](Cc1ccccc1)C(=O)O].[O=C([C@H](CN[*:3])N[*:1])[*:2]].I.V.V.[am]}|PEPTIDE2{[ac]}$PEPTIDE1,PEPTIDE2,2:R3-1:R2$$$V2.0), the values for the inhibition in experiment [1] and in experiment [2] were 41% and 28%, respectively.

With `CC(=O)NC[C@H](NC(=O)/C=C/C(=O)NCC(=O)NCC(=O)N[C@@H](Cc1ccccc1)C(=O)O)C(=O)N[C@@H](CC(C)C)C(=O)N[C@H](C(=O)N[C@H](C(N)=O)C(C)C)C(C)C` (HELM PEPTIDE1{[O=C(/C=C/C(=O)[*:2])NCC(=O)NCC(=O)N[C@@H](Cc1ccccc1)C(=O)O].[O=C([C@H](CN[*:3])N[*:1])[*:2]].L.V.V.[am]}|PEPTIDE2{[ac]}$PEPTIDE1,PEPTIDE2,2:R3-1:R2$$$V2.0), the inhibition was found to be 54% in experiment [1] and 41% in experiment [2].

With `CC(=O)NC[C@H](NC(=O)/C=C/C(=O)NCC(=O)NCC(=O)N[C@@H](Cc1ccccc1)C(=O)O)C(=O)N[C@H](C(=O)N[C@@H](C)C(=O)N[C@H](C(N)=O)C(C)C)c1ccccc1` (HELM PEPTIDE1{[O=C(/C=C/C(=O)[*:2])NCC(=O)NCC(=O)N[C@@H](Cc1ccccc1)C(=O)O].[O=C([C@H](CN[*:3])N[*:1])[*:2]].[Phg].A.V.[am]}|PEPTIDE2{[ac]}$PEPTIDE1,PEPTIDE2,2:R3-1:R2$$$V2.0), the inhibition in experiment [1] was 36%; in experiment [2] it was 37%.
